Experimental findings from ChEMBL document CHEMBL4715912, “Discovery of a novel series of indolinylpyrimidine-based GPR119 agonists: Elimination of ether-a-go-go-related gene liability using a hydrogen bond acceptor-focused approach” (Bioorg Med Chem, 2021) are described below.

Data set [1] is described as follows: Partition coefficient, logD between 1-octanol and pH 7.4 aqueous buffer by chromatographic analysis. It counts as physicochemical. The conditions noted are these: 1-octanol/pH 7.4 aqueous buffer. The procedure, abridged:
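LogD at pH 7.4, octanol/aqueous buffer partition, estimated by a chromatographic method adapted from a published procedure.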

For data set [2], the target named is T1, hERG (KCNH2) (Homo sapiens, UniProt Q12809). Put plainly: (§1) Inhibition of human ERG expressed in CHO cells at 10 uM incubated for 5 mins by patch-clamp assay relative to control. It counts as cell-based. The conditions noted are these: CHO cells expressing human ERG. The procedure, abridged:
(§2)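 hERG-expressing CHO cells grown at 32 °C, recorded by population patch clamp after amphotericin B perforation; PBS with Ca/Mg outside, KCl/EGTA/HEPES pH 7.3 inside. Holding −80 mV, step to 40 mV 2 s, then −50 mV 2 s; peak tail current before and after 5 min compound exposure. Percent inhibition = 100 − post/pre × 100; mean ± SD, n = 4.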
(The patch-clamp technique gives a direct electrical read-out from membranes.)

Data set [3] has as its target T2, Glucose-dependent insulinotropic receptor (Homo sapiens, UniProt Q8TDV5).
T2 sequence (Q8TDV5 whole entry): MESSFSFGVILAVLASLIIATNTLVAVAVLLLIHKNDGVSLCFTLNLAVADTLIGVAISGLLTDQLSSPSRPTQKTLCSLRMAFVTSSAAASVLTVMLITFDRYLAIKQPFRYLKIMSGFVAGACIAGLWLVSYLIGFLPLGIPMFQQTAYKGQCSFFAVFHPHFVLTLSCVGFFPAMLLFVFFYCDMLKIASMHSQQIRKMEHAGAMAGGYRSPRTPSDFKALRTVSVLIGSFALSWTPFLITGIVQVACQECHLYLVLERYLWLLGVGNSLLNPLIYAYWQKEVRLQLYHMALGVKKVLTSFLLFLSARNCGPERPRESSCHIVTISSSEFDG
Put plainly: Agonist activity at human GPR119 expressed in CHO cells co-expressing cyclic AMP response element incubated for 2 hrs by steady-glo luciferase assay. It counts as cell-based. The procedure, abridged: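 CHO cells stably expressing human GPR119, seeded at 10,000 cells/well in MEM α with 500 µg/mL Geneticin overnight, then exposed to graded compound concentrations in MEM α/20 mmol/L HEPES/0.1% BSA for 2 h. cAMP-driven luciferase read with Steady-Glo. Response normalized between vehicle and a 10 µM reference agonist; EC50 as mean of n = 2.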

Data set [4] can be described thus: Intrinsic clearance in rat liver microsomes at 1 uM measured after 15 to 30 mins in presence of NADPH generating system by LC/MS/MS analysis. The conditions noted are these: time 15-30 min, read-out: CLH. It counts as ADME, Microsome. A digest of the protocol: (§3)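 Human or rat liver microsomes at 0.2 mg/mL protein in 50 mM potassium phosphate pH 7.4 with 1 µM compound; reaction started with NADPH-generating system (5 mM MgCl2, 5 mM glucose-6-phosphate, 0.5 mM β-NADP+, 1.5 units/mL G6PDH). Stopped with acetonitrile at 15 and 30 min, parent by LC/MS/MS; rate from concentration–time slope, expressed as µL/min/mg.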

Data set [5] in a line: Intrinsic clearance in human liver microsomes at 1 uM measured after 15 to 30 mins in presence of NADPH generating system by LC/MS/MS analysis. The format is ADME, Microsome. The conditions noted are these: time 15-30 min, read-out: CLH. The procedure, abridged: as §3
Background: Liver microsomes are vesicles of endoplasmic reticulum, rich in cytochrome P450 enzymes.

In data set [6] the target is Voltage-gated inwardly rectifying potassium channel KCNH2 (Homo sapiens, UniProt Q12809). The description is as §1. The conditions noted are these: cho, 5 min, 10 µM. The format is cell-based. A digest of the protocol:
as §2

A short description of data set [7]: Total clearance in rat at 0.1 mg/kg, iv by LC/MS/MS analysis. The format is ADME, organism-based. To be noted: in vivo. A digest of the protocol:
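Cassette intravenous dosing at 0.1 mg/kg to non-fasted animals. Plasma taken from blood samples, deproteinized and centrifuged, and compound levels in supernatant quantified by LC/MS/MS.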

For data set [8], the target named is T1, hERG (KCNH2). Put plainly: Inhibition of human ERG expressed in CHO cells at 30 uM incubated for 5 mins by patch-clamp assay relative to control. The format is cell-based. To be noted: CHO cells expressing human ERG. A digest of the protocol: as §2

The structures appear in SMILES notation.

T1 sequence (Q12809 whole entry): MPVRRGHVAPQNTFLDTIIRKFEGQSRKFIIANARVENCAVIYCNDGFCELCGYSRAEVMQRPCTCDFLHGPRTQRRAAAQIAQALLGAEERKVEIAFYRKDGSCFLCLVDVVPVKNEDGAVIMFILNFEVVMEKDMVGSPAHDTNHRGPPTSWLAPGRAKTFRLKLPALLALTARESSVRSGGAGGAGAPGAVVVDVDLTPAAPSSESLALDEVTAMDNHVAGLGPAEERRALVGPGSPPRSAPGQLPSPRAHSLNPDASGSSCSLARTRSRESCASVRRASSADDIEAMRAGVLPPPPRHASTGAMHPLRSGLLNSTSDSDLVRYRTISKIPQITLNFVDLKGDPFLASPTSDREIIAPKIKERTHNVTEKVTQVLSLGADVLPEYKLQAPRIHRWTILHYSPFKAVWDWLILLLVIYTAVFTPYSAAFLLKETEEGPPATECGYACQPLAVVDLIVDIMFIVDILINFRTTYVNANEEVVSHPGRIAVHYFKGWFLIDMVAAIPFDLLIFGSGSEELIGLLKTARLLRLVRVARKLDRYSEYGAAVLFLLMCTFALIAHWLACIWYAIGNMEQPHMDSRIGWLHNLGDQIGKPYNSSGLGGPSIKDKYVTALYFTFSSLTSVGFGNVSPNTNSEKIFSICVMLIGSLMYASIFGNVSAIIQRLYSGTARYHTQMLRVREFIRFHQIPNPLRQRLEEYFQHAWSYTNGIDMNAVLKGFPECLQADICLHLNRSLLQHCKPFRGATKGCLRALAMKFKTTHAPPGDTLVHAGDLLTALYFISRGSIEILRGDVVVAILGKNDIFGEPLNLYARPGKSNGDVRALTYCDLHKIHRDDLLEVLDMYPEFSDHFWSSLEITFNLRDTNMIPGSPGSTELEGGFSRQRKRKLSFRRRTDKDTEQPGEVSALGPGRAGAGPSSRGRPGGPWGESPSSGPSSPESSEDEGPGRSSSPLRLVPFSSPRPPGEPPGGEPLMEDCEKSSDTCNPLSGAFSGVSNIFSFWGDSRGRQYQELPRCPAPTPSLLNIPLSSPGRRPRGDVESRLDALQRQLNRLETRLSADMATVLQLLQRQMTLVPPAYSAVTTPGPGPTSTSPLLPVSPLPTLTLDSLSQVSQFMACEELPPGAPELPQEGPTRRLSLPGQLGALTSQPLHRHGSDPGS
Sequence of Voltage-gated inwardly rectifying potassium channel KCNH2 (Q12809 whole entry): as above

In general, logD refers to lipophilicity at a set pH, counting ionised and neutral species. High values mean higher lipophilicity, low ones lower lipophilicity. A word on the inhibition: it is the change of the read-out against control, counted positive when it falls. What is called EC50 is the midpoint of the concentration-response curve. `CC(C)c1noc(N2CCC(Oc3cc(N4CCc5cc(S(=O)(=O)CCO)ccc54)ncn3)CC2)n1` displayed a logD in data set [1] of 2.7. Besides, the inhibition at 5 min, 10 µM on hERG (KCNH2) [2] turned out to be 102%. Also, the concentration giving a half-maximal response (EC50) in data set [3] worked out at 41 nM.

For the molecule `CC(C)c1noc(N2CCC(Oc3cc(N4CCc5cc(N6CCCS6(=O)=O)ccc54)ncn3)CC2)n1`, the microsomal CLint at 1 µM in data set [4] amounted to 1 µL/min/mg; in data set [5], 18 µL/min/mg. Further, the logD in data set [1] worked out at 3.2. Also, at hERG (KCNH2) [2], the inhibition at 5 min, 10 µM turned out to be 19%. The molecule also came in with a half-maximal effective concentration (EC50) in data set [3] of 9.7 nM.

For `CC(C)c1noc(N2CCC(Oc3cc(N4CCc5cc(C6CCCCC6=O)ccc54)ncn3)CC2)n1` (racemic), the microsomal CLint at 1 µM turned out to be 141 µL/min/mg in data set [4] and 78 µL/min/mg in data set [5]. This molecule also returned a logD in data set [1] of 4.7. The inhibition at 5 min, 10 µM against hERG (KCNH2) [2] turned out to be 13%. This molecule displayed an EC50 in data set [3] of 48 nM.

As for `CC(C)SC(=O)N1CCC(Oc2cc(N3CCc4cc([S+]([O-])CCO)ccc43)ncn2)CC1` (stereo in doubt; form 2), the logD in data set [1] came to 3.3. In addition, the “inhibition (INH)” value in data set [6] turned out to be 101%. This molecule came in with an EC50 in data set [3] of 9.7 nM.

For the molecule `CC(C)c1noc(N2CCC(Oc3cc(N4CCc5cc(N6CCNCC6=O)ccc54)ncn3)CC2)n1`, in data set [4], the microsomal CLint at 1 µM is 98 µL/min/mg. Besides, the log distribution coefficient (logD) in data set [1] is 2.7. For the same molecule, at hERG (KCNH2) [2], the inhibition at 5 min, 10 µM worked out at 15%. In addition, the concentration giving a half-maximal response (EC50) in data set [3] was 36 nM.

On to `CC(C)c1noc(N2CCC(Oc3cc(N4CCc5cc(N6CCCC6=O)ccc54)ncn3)CC2)n1`, for which, in data set [4], the microsomal CLint at 1 µM stood at 138 µL/min/mg. The same molecule registered a logD in data set [1] of 3.7. For the same molecule, the inhibition at 5 min, 10 µM on hERG (KCNH2) [2] was 20%. In addition, it took 33 nM to reach a half-maximal effect in data set [3] (EC50).

A word on the clearance: it is the rate of elimination divided by the concentration. With `CCc1cnc(N2CCC(C(C)COC(=O)N3CCc4cc(S(C)(=O)=O)cc(F)c43)CC2)nc1` (centres undefined), the microsomal CLint at 1 µM worked out at 365 µL/min/mg in data set [4] and 329 µL/min/mg in data set [5]. The inhibition at 5 min, 10 µM at hERG (KCNH2) [2] is 75%. This molecule gave a clearance in data set [7] of 47.7 mL/min/kg.

Regarding `CC(C)c1noc(N2CCC(Oc3cc(N4CCc5cc(N6CCCNS6(=O)=O)ccc54)ncn3)CC2)n1`, the values for the microsomal CLint at 1 µM in data set [4] and in data set [5] were 21 µL/min/mg and 79 µL/min/mg, respectively. In data set [1], this molecule had a logD of 3.2. Moreover, the inhibition at 5 min, 10 µM against hERG (KCNH2) [2] came out at 20%. This molecule gave a concentration giving a half-maximal response (EC50) in data set [3] of 24 nM.

In data set [1], `CC(C)SC(=O)N1CCC(Oc2cc(N3CCc4cc(S(C)(=O)=O)ccc43)ncn2)CC1` returned a logD of 3.6. For the same molecule, the inhibition at 5 min, 10 µM against hERG (KCNH2) [2] worked out at 89%. The molecule also returned a concentration for a half-maximal effect (EC50) in data set [3] of 3.2 nM.

With `CC(C)c1noc(N2CCC(Oc3cc(N4CCc5cc(N6CC(O)CCC6=O)ccc54)ncn3)CC2)n1` (racemic), the microsomal CLint at 1 µM in data set [4] stood at 7 µL/min/mg; in data set [5], 1 µL/min/mg. In data set [1], this molecule showed a logD of 2.6. In addition, at hERG (KCNH2) [2], the inhibition at 5 min, 10 µM was 18%. Further, a half-maximal response in data set [3] (EC50) required 90 nM.

Take `CC(C)c1noc(N2CCC(Oc3cc(N4CCc5cc(N6CCC(O)CC6=O)ccc54)ncn3)CC2)n1` (racemic): the microsomal CLint at 1 µM in data set [4] was 13 µL/min/mg; in data set [5], 4 µL/min/mg. Besides, the log distribution coefficient (logD) in data set [1] was 2.8. In addition, the inhibition at 5 min, 10 µM on hERG (KCNH2) [2] was 18%. For the same molecule, a half-maximal effect in data set [3] (EC50) was put at 89 nM.

As to `CC(C)c1noc(N2CCC(Oc3cc(N4CCc5cc(N6CCCCC6=O)ccc54)ncn3)CC2)n1`, the microsomal CLint at 1 µM in data set [4] was found to be 13 µL/min/mg. For the same molecule, the logD in data set [1] turned out to be 3.8. In addition, the inhibition at 5 min, 10 µM at hERG (KCNH2) [2] is 31%. Further, in data set [3], the EC50 was found to be 17 nM.

For `CC(C)SC(=O)N1CCC(Oc2cc(N3CCc4cc([S+]([O-])CCO)ccc43)ncn2)CC1` (stereo in doubt; form 1), the “inhibition (INH)” value in data set [6] stood at 44%. The same molecule gave an EC50 in data set [3] of 57 nM.

In turn, `CC(C)c1noc(N2CCC(Oc3cc(N4CCc5cc([S+]([O-])CCO)ccc54)ncn3)CC2)n1` (racemic) had a logD in data set [1] of 2.7. In addition, on hERG (KCNH2) [2], the inhibition at 5 min, 10 µM was determined as 107%. In data set [3], a half-maximal response (EC50) required 48 nM.

With `CC(C)c1noc(N2CCC(Oc3cc(N4CCc5cc(N6CCC[C@@H](O)C6=O)ccc54)ncn3)CC2)n1`, the pH-dependent lipophilicity (logD) in data set [1] stood at 3.3. The inhibition at 5 min, 10 µM against hERG (KCNH2) [2] stood at 23%. The molecule further showed a clearance in data set [7] of 6.25 mL/min/kg. The same molecule gave an EC50 in data set [3] of 25 nM.

`CC(C)c1noc(N2CCC(Oc3cc(N4CCc5cc(N6CCOCC6=O)ccc54)ncn3)CC2)n1`: the microsomal CLint at 1 µM in data set [4] came out at 46 µL/min/mg; in data set [5], 27 µL/min/mg. In data set [1], this molecule returned a logD of 3.1. Further, the inhibition at 5 min, 10 µM against hERG (KCNH2) [2] stood at 54%. The EC50 in data set [3] was 15 nM.

Take `CC(C)SC(=O)N1CCC(Oc2cc(N3CCc4cc([S+]([O-])CCO)ccc43)ncn2)CC1` (racemic): in data set [6], the “inhibition (INH)” value worked out at 95%. Moreover, in data set [3], it took 14 nM to reach a half-maximal effect (EC50).

Turning to `CC(=O)N(C)c1ccc2c(c1)CCN2c1cc(OC2CCN(c3nc(C(C)C)no3)CC2)ncn1`, the microsomal CLint at 1 µM in data set [4] worked out at 17 µL/min/mg; in data set [5], 173 µL/min/mg. Moreover, on hERG (KCNH2) [8], the inhibition at 5 min, 30 µM was determined as 108%. The logD in data set [1] turned out to be 3.7. In addition, at hERG (KCNH2) [2], the inhibition at 5 min, 10 µM is 66%. In data set [3], this molecule displayed a concentration giving a half-maximal response (EC50) of 75 nM.

In the case of `CC(C)c1noc(N2CCC(Oc3cc(N4CCc5cc(S(C)(=O)=O)ccc54)ncn3)CC2)n1`, the microsomal CLint at 1 µM in data set [5] was 69 µL/min/mg. For the same molecule, the inhibition at 5 min, 10 µM against hERG (KCNH2) [2] turned out to be 106%. In addition, the clearance in data set [7] is 3.83 mL/min/kg.

Regarding `CC(C)SC(=O)N1CCC(Oc2cc(N3CCc4ccccc43)ncn2)CC1`, the inhibition at 5 min, 30 µM against hERG (KCNH2) [8] was 16%. For the same molecule, the log distribution coefficient (logD) in data set [1] worked out at 5.3. For the same molecule, the inhibition at 5 min, 10 µM at hERG (KCNH2) [2] was 14%. Further, the half-maximal effective concentration (EC50) in data set [3] is more than 10000 nM.

With `CC(C)c1noc(N2CCC(Oc3cc(N4CCc5cc(N6CCCC(O)C6=O)ccc54)ncn3)CC2)n1` (racemic), in data set [4], the microsomal CLint at 1 µM was 4 µL/min/mg. In data set [1], this molecule returned a logD of 3.3. At hERG (KCNH2) [2], the inhibition at 5 min, 10 µM amounted to 20%. In addition, the EC50 in data set [3] came out at 17 nM.

Regarding `CC(C)OC(=O)N1CCC(Oc2cc(N3CCc4cc(S(C)(=O)=O)ccc43)ncn2)CC1`, on hERG (KCNH2) [2], the inhibition at 5 min, 10 µM came to 84%.
